Published values from different studies.
Protocols differ between the studies behind these lines.
Target: Testis-specific serine/threonine-protein kinase 1 (TSSK1B, Homo sapiens, UniProt Q9BXA7)
One construct used (Q9BXA7 1-367): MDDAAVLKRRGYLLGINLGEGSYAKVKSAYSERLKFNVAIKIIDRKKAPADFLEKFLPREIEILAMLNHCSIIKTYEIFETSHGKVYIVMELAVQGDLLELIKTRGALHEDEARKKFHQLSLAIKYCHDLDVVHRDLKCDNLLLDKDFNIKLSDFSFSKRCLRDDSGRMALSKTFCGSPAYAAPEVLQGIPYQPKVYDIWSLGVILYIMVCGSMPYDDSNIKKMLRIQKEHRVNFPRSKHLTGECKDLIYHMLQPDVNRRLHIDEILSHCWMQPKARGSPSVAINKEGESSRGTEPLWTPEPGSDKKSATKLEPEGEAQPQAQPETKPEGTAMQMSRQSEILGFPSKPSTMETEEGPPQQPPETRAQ

With `CSc1cccnc1N1CCN(Cc2nc3ccccc3[nH]2)CC1` the remaining binding was 100% (cell-free assay, competition with immobilised ligand; 1 µM).
`N#Cc1ccccc1CSc1nnc2c(n1)[nH]c1ccccc12` has a remaining binding of 100% (binding, competition with immobilised ligand; 10 µM).
`C[C@@H]1CN(c2ccc3ncc(-c4ccc5[nH]nc(C6CC6)c5c4)n3n2)C[C@H](C)O1` has a remaining binding of 78% (binding, competition with immobilised ligand; 50 nM).
With `NS(=O)(=O)c1cc(NC(=O)C2(c3ccccc3Cl)CC2)ccc1Oc1cccc(Cl)c1` the remaining binding was 100% (cell-free assay, competition with immobilised ligand; 1 µM).
`O=C(c1ccc(Nc2ncc(Cl)c(-c3ccc(Cl)s3)n2)cc1)N1CCC(N2CCCC2)CC1` has a remaining binding of 49% (binding, competition with immobilised ligand; 1 µM).
`CN(CCCC(F)(F)F)c1nccc(-c2cnn3ncccc23)n1` has a remaining binding of 92% (binding; 1 µM).
For `COc1ncc2cc3ccccc3nc2c1C#N`, the remaining binding was 97% (cell-free assay, competition with immobilised ligand; 5 µM).
`O=C(Nc1c[nH]nc1C(=O)NC1CCNCC1)c1cc(F)cc(F)c1` gave a remaining binding of 100% (binding, competition with immobilised ligand; 1 µM).
`c1cnn2ncc(-c3ccnc(N4CCC45COC5)n3)c2c1` gave a remaining binding of 65% (binding; 1 µM).
The remaining binding of `O=C(N1CCS(=O)(=O)CC1)N1C[C@H](c2ccc(OC(F)(F)F)cc2)C[C@H](c2nc(C3CC3)no2)C1` is reported as 95% (cell-free assay, competition with immobilised ligand; 1 µM).
With `Cc1cnc(Nc2ccc(C(=O)N3CCC(N4CCCC4)CC3)cc2)nc1-c1cc2ccccc2s1` the remaining binding was 85% (binding, competition with immobilised ligand; 1 µM).
For `Cn1cc(Cl)c2c(Oc3c(F)cc(Nc4cc(Cl)nc(N)n4)cc3F)ccnc21`, the remaining binding was 100% (cell-free assay, competition with immobilised ligand; 0.1 µM).
With `COc1cnc(Nc2cccc(S(N)(=O)=O)c2)nc1N1CCN(c2ccccc2)C(=O)C1` the remaining binding was 92% (binding, competition with immobilised ligand; 1 µM).
With `COc1ccc2c(c1)O[C@H](c1ccc(OC)c(OC)c1)C[C@@H]2NC(=O)C1(c2ccc3c(c2)OC(F)(F)O3)CC1` the remaining binding was 100% (cell-free assay, competition with immobilised ligand; 1 µM).
With `C[C@@H]1CCN(c2nccc(-c3cnn4ncccc34)n2)C1` the remaining binding was 100% (binding; 1 µM).
The remaining binding of `O=C(O)[C@@H]1[C@@H](Cn2nnc3ccccc3c2=O)CC[C@H]1C(=O)c1ccc(OCCC2CCOCC2)cc1` is reported as 100% (cell-free assay, competition with immobilised ligand; 1 µM).
For `CNC(=O)[C@@H]1CC[C@@H](n2c(-c3ccc4cnccc4c3)nc3ccc(C(=O)NCc4cccc(C(N)=O)c4)cc32)C1`, the remaining binding was 93% (binding, competition with immobilised ligand; 1 µM).
For `COc1ccc2cc(OCC3(C(=O)O)CN(C(=O)c4ccc(F)cc4)C3)ccc2c1`, the remaining binding was 100% (cell-free assay, competition with immobilised ligand; 1 µM).
With `CN(c1nccc(-c2cnn3ncccc23)n1)C1CC1` the remaining binding was 100% (binding; 1 µM).
`C=CC(=O)N1CCC(C(=O)NCC(=O)N2CCN(c3nc(-c4cnc(N)nc4C(F)F)nc(N4CCOCC4)n3)CC2)CC1` has a remaining binding of 95% (binding, competition with immobilised ligand; 1 µM).
`N[C@@H]1CCN(c2nccc(-c3cnn4ncccc34)n2)C1` gave a remaining binding of 97% (binding; 1 µM).
The remaining binding of `CNC(=O)Nc1ccc2c(c1)CC[C@@]21OC(=O)N(CC(=O)N(Cc2ccc(F)cc2)[C@@H](C)C(F)(F)F)C1=O` is reported as 84% (cell-free assay, competition with immobilised ligand; 1 µM).
`CC1CCCN1c1nccc(-c2cnn3ncccc23)n1` (centres unmarked) has a remaining binding of 100% (binding; 1 µM).
`CC(C)(C)c1ccc(-c2nc(CBr)nn2-c2cccc(O)c2)cc1` gave a remaining binding of 81% (cell-free assay, competition with immobilised ligand; 10 µM).
With `CN(C)c1nccc(-c2cnn3ncccc23)n1` the remaining binding was 100% (binding; 1 µM).
For `O=C(NCCCN1CCOCC1)c1ccc(Nc2ncc(Cl)c(-c3ccc(Cl)s3)n2)cc1`, the remaining binding was 62% (binding, competition with immobilised ligand; 1 µM).
